# Assay outcomes from PubChem.
# NPY-Y1 antag – NPY-Y1 (human) receptor antagonism | actives 1% (n = 200,000) | inhibition, % at 3.6 µM | P25929 | AID 1040 | HEK293-CNG Y1 cells, membrane potential fluorescence; NPY at EC95, then isoproterenol;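 active means inhibition above the campaign mean inhibition of all tested compounds plus 3 SD, cut at about 20% in these data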;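 further: 0% = DMSO wells given NPY plus isoproterenol and 100% = isoproterenol alone without NPY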
#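 Assay system: HEK293 Y1/CNG channel cell line; Doses: single compound dose of 3.6 µM, 0.4% DMSO; Timing: dye 3 h, compound 60 min room temperature, stimulation 45 min; Technique: Membrane-potential fluorescent dye readout; Measure: % inhibition of NPY effect.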
# S1P4 ag – activates the human S1P4 receptor; AID 1509; O95977; activation, % at 4.98 µM; actives 0.35% (n = 220,000); S1P4-expressing cell line, agonist reporter assay; in the data active means activation above about 11%;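 further: 0% = DMSO vehicle and 100% = reference agonist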
# NPY Y2 blocker – NPY-Y2 (human) receptor antagonism; P49146; NPY-Y2 expressing cells, antagonist mode; inhibition, % at 2.7 µM; actives 0.99% (n = 140,000); AID 793; in the data active means inhibition above about 17%;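 further: 0% = vehicle with agonist challenge and 100% = reference antagonist with challenge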
# Target sequence (P49146 whole entry, looked up): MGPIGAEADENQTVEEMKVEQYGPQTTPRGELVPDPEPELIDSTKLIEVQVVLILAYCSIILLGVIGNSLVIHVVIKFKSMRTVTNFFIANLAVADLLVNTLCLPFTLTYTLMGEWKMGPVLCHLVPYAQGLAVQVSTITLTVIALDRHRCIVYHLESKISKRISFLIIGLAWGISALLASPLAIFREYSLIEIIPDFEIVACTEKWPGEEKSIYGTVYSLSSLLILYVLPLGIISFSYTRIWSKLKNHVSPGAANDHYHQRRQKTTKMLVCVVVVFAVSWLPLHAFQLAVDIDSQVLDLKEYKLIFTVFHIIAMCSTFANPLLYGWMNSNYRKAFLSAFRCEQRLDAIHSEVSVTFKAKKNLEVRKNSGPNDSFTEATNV
# NPY2 pot ag – potentiates or activates human NPY-Y2 receptor; P49146; cells expressing NPY-Y2, potentiator/agonist read-out; activation, % at 3.6 µM; actives 0.45% (n = 220,000); in the data active means activation above about 27%;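 further: cells stimulated with NPY near EC25 plus isoproterenol at EC100; 0% = vehicle plus submaximal agonist and 100% = vehicle plus saturating agonist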
# NPY-Y1 PAM-ag – human NPY-Y1 potentiation or agonism, primary screen. AID 1304. actives 0.37% (n = 220,000). NPY-Y1 expressing cells, potentiator/agonist activation. activation, % at 3.6 µM; in the data active means activation above about 33%, passing the limit was not always enough;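 further: cells stimulated with NPY at EC10 then isoproterenol at EC100; 0% = low agonist plus stimulus and 100% = saturating agonist plus stimulus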
# S1P4 antagonist – blocks the human S1P4 receptor; O95977; S1P4-expressing cells, antagonist mode, reporter read-out; inhibition, % at 4.98 µM; actives 0.26% (n = 220,000); in the data active means inhibition above about 29%;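 further: 0% = wells stimulated with agonist and 100% = vehicle wells without agonist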
# NPY-Y1 antag ct – human NPY-Y1 antagonism in NPY-Y2 counter-screen; inhibition, % at 3.6 µM; cell-based NPY-Y1 antagonism counterscreen; AID 1256; actives 19% (n = 710); shares compounds with NPY Y2 blocker; in the data active means inhibition above about 20%;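 further: cells challenged with NPY then isoproterenol with cAMP sensed through a CNG channel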
# NPY-Y2 ant conf – confirmation of human neuropeptide Y receptor Y2 antagonists; shares compounds with NPY Y2 blocker; HEK293 NPY-Y2 CNG channel, membrane potential fluorescence; inhibition, % at 2.8 µM; actives 32% (n = 710); AID 1257;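 active means mean inhibition of triplicate wells above the hit cutoff set in the primary screen, cut at about 17% in these data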;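 further: 0% = DMSO with NPY challenge and 100% = BIIE0246 high control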
# Starred values were filed as active, the others as inactive; · = no result shown. In the library only some 2.4% were active in any assay of this set; here they are far more common.
SMILES,NPY-Y1 antag,S1P4 ag,NPY Y2 blocker,NPY2 pot ag,NPY-Y1 PAM-ag,S1P4 antagonist,NPY-Y1 antag ct,NPY-Y2 ant conf
COc1cccc(SCC2CSc3nc4ccccc4c(=O)n32)c1 (centres undefined),-0.1,-0.3,·,0.2,2.6,-8.1,·,·
CCOC(=O)C(C(C)=O)C(c1ccc(OCCC(C)C)cc1)C(C(C)=O)C(=O)OCC (centres undefined),18.4,-0.1,22.3*,-2.6,-22.3,0.5,13.5,7.2
OCCC1CN(Cc2cccn2-c2ccccn2)CCN1C1CCCC1 (centres undefined),-0.9,1.8,·,-2.7,-8.2,-17.7,·,·
Cc1c(NC(=O)Cn2cc([N+](=O)[O-])cn2)c(=O)n(-c2ccccc2)n1C,2.6,-0.3,·,-13.3,6.4,-38.2,·,·
c1ccc(N(c2ccccc2)c2nc(-n3ccnc3)nc(-n3ccnc3)n2)cc1,3.1,2.9,23.3*,17.8,36.1,-22.6,5.8,2.7
CCCCCSc1nnc(-c2ccccc2N)c(=O)[nH]1,6.6,0.8,19.2*,-6.9,-11.1,-9.7,15.2,11.6
CCOCCCNS(=O)(=O)c1ccc(NC(=O)C2CC(=O)N(c3ccc(C)cc3)C2)cc1 (centres undefined),-0.4,0.0,·,16.4,-2.3,-9.7,·,·
CCOc1nc(SCCOc2ccc(Cl)cc2Cl)nc(N(C)C)n1,10.2,4.7,19.8*,-15.8,-39.0,-2.1,20.0,44.0*
O=C(Nc1ccccc1)/C(=C/c1ccccc1)c1ccccc1,6.1,1.7,9.4,-10.0,-3.1,-7.0,·,·
COc1ccc(-c2n[nH]c3c2C(c2ccc(OC)c(OC)c2)N(c2ccccc2)C3=O)cc1 (centres undefined),12.9,0.1,27.4*,-15.8,-53.4,-9.3,19.0,37.7*
Cc1ccc(-c2nn3c(C)nnc3c3ccccc23)cc1S(=O)(=O)NCCO,-7.1,-0.7,·,-11.4,8.4,7.0,·,·
COc1ccc(-c2cc3cc(OC)c(OC)cc3c(C)n2)cc1,·,0.4,·,-6.3,-3.3,-6.0,·,·
COc1ccccc1/C=C/C(=O)c1ccc(Cl)cc1,14.5,1.3,4.6,-16.0,-3.4,3.7,·,·
Cc1ccc(C(=O)COC(=O)c2cn3ccccc3n2)cc1,0.8,-1.0,·,4.0,-10.1,-8.3,·,·
CCOC(=O)c1c(CSC(=N)N)n(-c2ccc(Br)cc2)c2cc(Br)c(OC(C)=O)cc12,-3.4,-0.5,25.6*,73.8*,81.4*,23.0,13.6,16.0
CCCCCSc1nnc(-c2ccccc2NC(C)=O)c(=O)[nH]1,-1.8,-1.8,·,-16.5,-4.2,12.4,·,·
COC(=O)c1cc(C(=O)c2ccccc2)n2c(=O)/c(=C\N(C)C)sc12,·,-1.5,·,17.6,13.4,8.7,·,·
CCn1nc(C(=O)Nc2cccc3ccccc23)c(Cl)c1Cl,15.2,0.5,18.1*,-18.5,-33.7,17.1,11.3,11.0
COC(=O)NCC(c1ccco1)N1CCN(c2ccc(OC)cc2)CC1 (centres undefined),-0.9,-0.1,·,7.6,12.8,2.2,·,·
COc1ccc(/C=N/N(Cc2ccccc2)c2ccccc2)cc1O,5.1,1.1,·,23.1,17.2,-20.1,·,·
Cc1onc(-c2ccccc2Cl)c1C(=O)Nc1sc2c(c1C#N)CCC2,2.6,-0.1,25.8*,-79.3,-50.9,-1.0,8.6,17.9*
Cc1cccc(NC(=S)N(CCN(C)C)Cc2cc3cc(C)cc(C)c3[nH]c2=O)c1,16.8,0.3,19.3*,4.7,-8.0,-5.9,14.4,27.4*
Cc1ccccc1NS(=O)(=O)c1ccc(F)cc1,3.5,0.8,0.2,3.9,4.4,-21.4,·,·
COc1ccc(-c2cnnn2-c2ccc(N)cc2)cc1OC,2.1,-0.3,3.5,-2.6,-10.9,-14.7,·,·
